Screening data deposited in PubChem by several laboratories.
Only some compounds are listed: those with a hit (about 2.9% of all), similar ones and a draw of the others.
SENP8 block-1: SENP8 protease inhibitors, primary screen, biochemical, luminescence. purified SENP8, Z-RLRGG-aminoluciferin cleavage. inhibition, % at 10 µM. hit rate 1.2% among 330,000. AID 2540, 2010; in the data active = inhibition above about 50%
Target sequence (Q96LD8 whole entry, looked up): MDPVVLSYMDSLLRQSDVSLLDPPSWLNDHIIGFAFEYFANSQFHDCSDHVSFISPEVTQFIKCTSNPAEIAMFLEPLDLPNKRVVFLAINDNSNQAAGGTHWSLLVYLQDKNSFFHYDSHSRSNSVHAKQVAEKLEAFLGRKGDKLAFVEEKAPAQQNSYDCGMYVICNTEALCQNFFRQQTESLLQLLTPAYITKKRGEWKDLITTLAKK
SENP1 inh: human SENP1 catalytic domain inhibitors, primary screen, biochemical, FRET, uHTS. hit rate 0.21% among 360,000. AID 624204, 2012. inhibition, % at 10 µM. recombinant SENP1 catalytic domain, CyPet-SUMO1-YPet FRET cleavage. Sentrin-specific protease 1 (Homo sapiens), Q9P0U3;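 active = inhibition at least 30% at 10 µM, raw YFP signal under a set limit, fluorescence ratio 0.5 to 1.5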;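 also: 0% = enzyme with DMSO and 100% = no enzyme wells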
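Controls: no-enzyme wells low, DMSO-plus-enzyme wells high control. Test system: human recombinant His6-tagged SENP1 catalytic domain enzyme. Reagent: SFCypet-SUMO1-SFYpet FRET protein substrate, 25 nM final. Doses: one dose per compound, 10 µM, 0.5% DMSO. Detection: FRET, CFP and YFP emission. Timing: 50 min reaction at room temperature.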
SENP8 block-2: human SENP8 protease inhibitors, primary screen, biochemical, fluorescence, Nedd8 protein substrate, uHTS. Sentrin-specific protease 8 (Homo sapiens), Q96LD8. recombinant SENP8. inhibition, % at 20 µM. hit rate 0.64% among 360,000. AID 602440, 2012; in the data active = inhibition mostly above about 40%, no sharp cut-off; inactive = mostly below about 27%
SENP7 block: SENP7 protease inhibitors, primary screen, biochemical, luminescence, uHTS. Sentrin-specific protease 7 (Homo sapiens), Q9BQF6. recombinant SENP7, Z-RLRGG-aminoluciferin luminescence, 40 min. inhibition, % at 5 µM. hit rate 1.5% among 330,000. AID 434973, 2010;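 active = inhibition above about 50% at the single test dose, limit read from the data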;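 also: plate controls were DMSO with enzyme for no effect and no enzyme buffer wells for full effect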
HSP90 inh: HSP90 inhibitors, primary screen, cell lysate, luminescence. Heat shock protein HSP 90 (rabbit reticulocyte lysate; luciferase refolding). inhibition, % at 5.6 µM. hit rate 0.91% among 290,000. Rabbit reticulocyte lysate, luciferase refolding luminescence, 3 h;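 active = inhibition above the screen-wide mean plus 3 SD, computed separately per campaign, cut at about 16% in these data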;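 also: 0% = DMSO wells and 100% = 60 µM geldanamycin wells; inhibitors lower the luminescence because luciferase stays unfolded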
SENP6 inh: SENP6 protease inhibitors, primary screen, biochemical, luminescence, uHTS. hit rate 1.8% among 330,000. inhibition, % at 10 µM. AID 2599, 2010. Sentrin-specific protease 6 (Homo sapiens), Q9GZR1. Recombinant SENP6 catalytic domain, aminoluciferin luminescence;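 active = inhibition above about 50% at the single tested dose, limit read from the data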;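 also: plate controls were DMSO wells with enzyme for no effect and DMSO wells lacking enzyme for full effect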
HSP90 confirm: HSP90 inhibitors, confirmation, cell lysate, luminescence; hit rate 64% among 2,300; rabbit reticulocyte lysate, luciferase refolding luminescence, 3 h; shares compounds with HSP90 inh; inhibition, % at 5.9 µM; in the data active = inhibition above about 18%;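 also: 0% = vehicle wells and 100% = reference inhibitor wells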
luciferase ctr: firefly luciferase inhibitors, HSP90 counter-screen, confirmation, artefact control for HSP90 inhibitor project, biochemical, luminescence, triplicate; hit rate 48% among 2,300; inhibition, % at 5.9 µM; shares compounds with HSP90 inh; purified native firefly luciferase;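 active = inhibition above the mean inhibition of all tested sample wells plus 3 SD, cut at about 10% in these data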;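 also: 0% = DMSO with luciferase and 100% = wells lacking luciferase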
SENP8 confirm: SENP8 protease inhibitors, retest, confirmation, biochemical, luminescence, single concentration | shares compounds with SENP7 block | Recombinant SENP8, Z-RLRGG-aminoluciferin luminescence, 60 min | inhibition, % at 12.5 µM | hit rate 40% among 6,200 | AID 488912, 2010;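 active = mean inhibition across replicates above about 50%, limit read from the data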
SENP6 confirm: SENP6 protease inhibitors, confirmation, biochemical, luminescence, single concentration | hit rate 58% among 6,200 | recombinant SENP6, Z-RLRGG-aminoluciferin luminescence | inhibition, % at 12.5 µM | AID 488915, 2010 | shares compounds with SENP7 block
SENP7 confirm: SENP7 protease inhibitors, retest, confirmation, biochemical, luminescence, single concentration. shares compounds with SENP7 block. recombinant SENP7, Z-RLRGG-aminoluciferin luminescence, 40 min. inhibition, % at 12.5 µM. hit rate 69% among 6,200
Casp3 SENP sel: caspase-3 protease inhibitors, confirmation, selectivity assay for SENP inhibitor project, biochemical, single concentration; shares compounds with SENP7 block; purified caspase-3, Z-DEVD-aminoluciferin luminescence, 60 min; inhibition, % at 12.5 µM; hit rate 60% among 6,200;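 active = mean inhibition above about 50%, limit read from the data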;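 also: plate controls were enzyme with DMSO for no effect and wells without caspase-3 for full effect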
Target sequence (P42574 28-227 limits assumed): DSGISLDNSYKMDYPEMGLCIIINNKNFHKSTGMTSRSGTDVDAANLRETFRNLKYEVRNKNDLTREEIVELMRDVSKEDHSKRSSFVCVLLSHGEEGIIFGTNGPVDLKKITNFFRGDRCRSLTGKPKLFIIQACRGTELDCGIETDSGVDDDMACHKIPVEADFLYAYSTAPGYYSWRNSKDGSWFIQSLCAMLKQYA
SENP luc ctr: interferes with luciferase luminescence in SENP counter-screen. AID 488919. inhibition, % at 12.5 µM. Pre-incubated SENP8/Z-RLRGG-aminoluciferin, luciferase luminescence interference. shares compounds with SENP7 block. hit rate 39% among 6,200;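 active = mean inhibition above about 50% when retested at one dose, limit read from the data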;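 also: plate controls were DMSO wells with completed reaction for no effect and substrate without enzyme for full effect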
Numbers without * were called inactive; x = not tested or not shown.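 The calls were made as follows, unless noted: active = mean inhibition above about 50% in the one-dose retest (limit read from the data); inactive = the rest.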

SMILES | SENP8 block-1 | SENP1 inh | SENP8 block-2 | SENP7 block | HSP90 inh | SENP6 inh | HSP90 confirm | luciferase ctr | SENP8 confirm | SENP6 confirm | SENP7 confirm | Casp3 SENP sel | SENP luc ctr
CCN1C=CC(=C2C(=O)c3ccccc3C2=O)C=C1 | 76* | 11 | 17 | 86* | 86* | 88* | 93* | 87* | -22 | 86* | 100* | 96* | 89*
CN(C)c1ccc(/C=C/c2nc3ccccc3c(=O)[nH]2)cc1 | 93* | -21 | -234 | 95* | 59* | -12 | 76* | 73* | 47 | 90* | 103* | 96* | 38
C[C@@H]1O[C@@H](O[C@@H]2C(=O)c3c(O)cc(O)cc3O[C@H]2c2ccc(O)c(O)c2)[C@H](O)[C@H](O)[C@H]1O | -9 | 0 | 33 | 7 | x | -12 | x | x | x | x | x | x | x
O=c1c(N2CCOCC2)coc2ccccc12 | -2 | 1 | -1 | 0 | 2 | -6 | x | x | x | x | x | x | x
CC(C)(C)c1ccc(C(=O)Nc2cnccn2)cc1 | 29 | -3 | 10 | 55* | 18* | 52* | 50* | 37* | 38 | 47 | 60* | 63* | 30
CCCn1c(N)c(C(=O)CN(C)CC(=O)Nc2c(Cl)cccc2Cl)c(=O)[nH]c1=O | -5 | -2 | 15 | 4 | x | 8 | x | x | x | x | x | x | x
O=C1/C(=C/Nc2ccc3c(c2)OCO3)CCc2ccccc21 | 98* | 8 | -429 | 98* | 38* | 97* | 86* | 72* | -24 | 101* | 104* | 98* | 85*
COc1ccc(C(=O)NC(C)CCc2ccccc2)cc1[N+](=O)[O-] (stereo not given) | 13 | 1 | 9 | -11 | -3 | 0 | x | x | x | x | x | x | x
Cc1ccc(NC(=O)c2ncn(CCCNCC3CCCO3)n2)cc1C (stereo not given) | x | -2 | 1 | x | x | x | x | x | x | x | x | x | x
N/C(=N\OC(=O)c1ccc(Br)o1)c1ccccn1 | 64* | 2 | 15 | 88* | 23* | 50* | 0 | 44* | 86* | 85* | 97* | 94* | 57*
Cc1nc(NC(=O)c2cc3ccccc3o2)sc1C | 89* | -1 | -27 | 90* | 40* | 89* | 54* | 47* | 71* | 91* | 100* | 93* | 33
NC(=O)CSc1n[nH]c(=O)n1CCc1ccccc1 | 7 | 0 | 10 | 0 | 5 | -5 | x | x | x | x | x | x | x
